Activity calls are given as the source filed them. The rule behind the calls is not given here.
Legend:
CCRF-CEM = experiment: Cytotoxicity against human CCRF-CEM cells assessed as cell growth at 10 uM; assay type: functional; details: Homo sapiens, CCRF-CEM; read-out: Activity
Method in brief: (§1)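 Single-concentration screen at 10 μM across the 60-cell-line panel (nine tissue types); growth percentage recorded per cell line, with inhibition taken as 100 minus growth percentage.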

MOLT-4 = experiment: Cytotoxicity against human MOLT4 cells assessed as cell growth at 10 uM; assay type: functional; details: Homo sapiens, MOLT-4; read-out: Activity
Method in brief: (§2)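 Single-dose screen at 10 μM across the 60-cell-line panel. Cells grown in RPMI 1640 with 5% FBS and 2 mM L-glutamine, seeded at 5,000–40,000 cells/well according to doubling time, and treated 24 h later. Exposure lasted 48 h at 37 °C, 5% CO₂. Adherent cells were fixed with cold TCA, suspension cells were fixed settled, and both were stained with SRB and read at 515 nm. Growth % was recorded, with inhibition % = 100 − growth %.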

[1] = Cytotoxicity against human […] cells assessed as cell growth at 10 uM; assay type: functional; details: Homo sapiens, RPMI8266; read-out: Activity; method in brief: as §2
SR = experiment: Cytotoxicity against human SR cells assessed as cell growth at 10 uM; assay type: functional; details: Homo sapiens, SR; read-out: Activity; method in brief: as §2
HOP-92 = experiment: Cytotoxicity against human HOP92 cells assessed as cell growth at 10 uM; assay type: functional; details: Homo sapiens, HOP-92; read-out: Activity; method in brief: as §1
NCI-H460 = experiment: Cytotoxicity against human NCI-H460 cells assessed as cell growth at 10 uM; assay type: functional; details: Homo sapiens, NCI-H460; read-out: Activity; method in brief: as §2
NCI-H522 [2] = experiment: Cytotoxicity against human NCI-H522 cells assessed as cell growth at 10 uM; assay type: functional; details: Homo sapiens, NCI-H522; read-out: Activity; method in brief: as §2
HCC 2998 = experiment: Cytotoxicity against human HCC2998 cells assessed as cell growth at 10 uM; assay type: functional; details: Homo sapiens, HCC 2998; read-out: Activity; method in brief: as §1
SF-539 = experiment: Cytotoxicity against human SF539 cells assessed as cell growth at 10 uM; assay type: functional; details: Homo sapiens, SF-539; read-out: Activity; method in brief: as §2
SNB-19 = experiment: Cytotoxicity against human SNB19 cells assessed as cell growth at 10 uM; assay type: functional; details: read-out: Activity; method in brief: as §2
SNB-75 = experiment: Cytotoxicity against human SNB75 cells assessed as cell growth at 10 uM; assay type: functional; details: Homo sapiens, SNB-75; read-out: Activity; method in brief: as §2
Malme-3M [3] = experiment: Cytotoxicity against human MALME-3M cells assessed as cell growth at 10 uM; assay type: functional; details: Homo sapiens, Malme-3M; read-out: Activity; method in brief: as §2
MDA-MB-435 = experiment: Cytotoxicity against human MDA-MB-435 cells assessed as cell growth at 10 uM; assay type: functional; details: read-out: Activity; method in brief: as §2
SK-MEL-5 = experiment: Cytotoxicity against human SK-MEL-5 cells assessed as cell growth at 10 uM; assay type: functional; details: Homo sapiens, SK-MEL-5; read-out: Activity; method in brief: as §2
NCI/ADR-RES = experiment: Cytotoxicity against human NCI/ADR-RES cells assessed as cell growth at 10 uM; assay type: functional; details: Homo sapiens, NCI/ADR-RES; read-out: Activity; method in brief: as §2
786-0 = experiment: Cytotoxicity against human 786-0 cells assessed as cell growth at 10 uM; assay type: functional; details: Homo sapiens, 786-0; read-out: Activity; method in brief: as §1
A498 = experiment: Cytotoxicity against human A498 cells assessed as cell growth at 10 uM; assay type: functional; details: Homo sapiens, A498; read-out: Activity; method in brief: as §1
CAKI-1 = experiment: Cytotoxicity against human Caki1 cells assessed as cell growth at 10 uM; assay type: functional; details: Homo sapiens, CAKI-1; read-out: Activity; method in brief: as §1
RXF 393 = experiment: Cytotoxicity against human RXF393 cells assessed as cell growth at 10 uM; assay type: functional; details: Homo sapiens, RXF 393; read-out: Activity; method in brief: as §2
SN12C = experiment: Cytotoxicity against human SN12C cells assessed as cell growth at 10 uM; assay type: functional; details: Homo sapiens, SN12C; read-out: Activity; method in brief: as §2
TK-10 = experiment: Cytotoxicity against human TK10 cells assessed as cell growth at 10 uM; assay type: functional; details: Homo sapiens, TK-10; read-out: Activity; method in brief: as §2
MCF7 = experiment: Cytotoxicity against human MCF7 cells assessed as cell growth at 10 uM; assay type: functional; details: Homo sapiens, MCF7; read-out: Activity; method in brief: as §2
[4] = Cytotoxicity against human Hs 578T cells assessed as cell growth at 10 uM; assay type: functional; details: read-out: Activity; method in brief: as §1
BT-549 = experiment: Cytotoxicity against human BT549 cells assessed as cell growth at 10 uM; assay type: functional; details: Homo sapiens, BT-549; read-out: Activity; method in brief: as §1
LOX IMVI = experiment: Cytotoxicity against human LOXIMVI cells assessed as cell growth at 0.001 uM after 48 hrs by sulforhodamine B assay; assay type: functional; details: read-out: Activity
UACC-62 = experiment: Cytotoxicity against human UACC62 cells assessed as cell growth at 0.001 uM after 48 hrs by sulforhodamine B assay; assay type: functional; details: UACC-62, 48 h, read-out: Activity
NCI-H522 [5] = experiment: Cytotoxicity against human NCI-H522 cells assessed as cell growth at 100 nM after 48 hrs by sulforhodamine B assay; assay type: functional; details: NCI-H522, 48 h, read-out: Activity
EKVX = experiment: Cytotoxicity against human EKVX cells assessed as cell growth at 0.01 uM after 48 hrs by sulforhodamine B assay; assay type: functional; details: read-out: Activity
ACHN = experiment: Cytotoxicity against human ACHN cells assessed as cell growth at 10 uM after 48 hrs by sulforhodamine B assay; assay type: functional; details: read-out: Activity
Method in brief: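 Cells grown in RPMI 1640 with 5% FBS and 2 mM L-glutamine, seeded at 5,000–40,000 cells/well by doubling time. Time-zero plates TCA-fixed after 24 h. Five concentrations (10-fold or half-log dilutions from DMSO stock) added; 48 h at 37 °C, 5% CO2. Cold TCA fixation (final 10%, 60 min, 4 °C), 0.4% SRB stain, dye solubilized in 10 mM trizma base, A515.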

OVCAR-5 = experiment: Cytotoxicity against human OVCAR5 cells assessed as cell growth at 0.01 uM after 48 hrs by sulforhodamine B assay; assay type: functional; details: OVCAR-5, 48 h, read-out: Activity
SK-OV-3 = experiment: Cytotoxicity against human SKOV3 cells assessed as cell growth at 0.01 uM after 48 hrs by sulforhodamine B assay; assay type: functional; details: SK-OV-3, 48 h, read-out: Activity
NCI-H522 [6] = experiment: Growth inhibition of human NCI-H522 cells after 48 hrs by sulforhodamine B assay; assay type: functional, cell-based; details: NCI-H522, 48 h; for CC50: read-out: LC50 (the source's name)
Method in brief: (§3)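 Cells grown in RPMI 1640 with 5% FBS and 2 mM L-glutamine, seeded at 5,000–40,000 cells/well according to doubling time. After 24 h, time-zero plates are TCA-fixed. Five concentrations (10-fold or ½log dilutions, DMSO stocks) are applied for 48 h at 37 °C, 5% CO₂. Cells are TCA-fixed, SRB-stained and read at 515 nm. IC₅₀ is taken from [(Ti−Tz)/(C−Tz)]×100 = 50.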

Malme-3M [7] = experiment: Growth inhibition of human MALME-3M cells after 48 hrs by sulforhodamine B assay; assay type: functional, cell-based; method in brief: as §3
A549 = experiment: Cytotoxicity against human A549 cells assessed as cell growth at 10 uM; assay type: functional; details: Homo sapiens, A549; read-out: Activity; method in brief: as §1

CC(=O)Nc1cccc(-c2ccc(-c3ccnc(NC(=O)Nc4cc(C(F)(F)F)cc(C(F)(F)F)c4)n3)cn2)c1.Cl
growth at 10 µM (CCRF-CEM): 43.3%
growth at 10 µM (MOLT-4): 53.3%
growth at 10 µM [1]: 38.1%
growth at 10 µM (SR): 68%
growth at 10 µM (HOP-92): 72.4%
growth at 10 µM (NCI-H460): 34.5%
growth at 10 µM (NCI-H522 [2]): 8.5%
growth at 10 µM (HCC 2998): 70.7%
growth at 10 µM (SF-539): 75.6%
growth at 10 µM (SNB-19): 50.5%
growth at 10 µM (SNB-75): 87.2%
growth at 10 µM (Malme-3M [3]): 52.3%
growth at 10 µM (MDA-MB-435): 73.9%
growth at 10 µM (SK-MEL-5): -25.5%
growth at 10 µM (NCI/ADR-RES): 45.5%
growth at 10 µM (786-0): 69.8%
growth at 10 µM (A498): 59%
growth at 10 µM (CAKI-1): 50.9%
growth at 10 µM (RXF 393): 121%
growth at 10 µM (SN12C): 68%
growth at 10 µM (TK-10): 76%
growth at 10 µM (MCF7): 7.95%
growth at 10 µM [4]: 120%
growth at 10 µM (BT-549): 47.3%
growth at 0.001 µM (LOX IMVI): 95%
growth at 0.001 µM (UACC-62): 93%
growth at 0.1 µM (NCI-H522 [5]): 72%
growth at 0.01 µM (EKVX): 79%
growth at 10 µM (ACHN): -84%
growth at 0.01 µM (OVCAR-5): 82%
growth at 0.01 µM (SK-OV-3): 98%
GI50 (NCI-H522 [6]): 1.71 µM
IC50 (NCI-H522 [6]): 1.71 µM
TGI (NCI-H522 [6]): 5.85 µM
CC50 (NCI-H522 [6]): 35.3 µM
LC50 (Malme-3M [7]): inactive
GI50 (Malme-3M [7]; Homo sapiens, Malme-3M, 48 h): 2.01 µM
TGI (Malme-3M [7]; Homo sapiens, Malme-3M, 48 h): 4.48 µM
IC50 (Malme-3M [7]; Homo sapiens, Malme-3M, 48 h, read-out: IC50): 2.01 µM

Cc1ccc(Nc2nc(C)cc(-c3cccnc3)n2)c(C)c1
growth at 10 µM (CCRF-CEM): 95.4%
growth at 10 µM (MOLT-4): 91.4%
growth at 10 µM [1]: 86.7%
growth at 10 µM (SR): 94.4%
growth at 10 µM (A549): 90.3%
growth at 10 µM (HOP-92): 86.9%
growth at 10 µM (NCI-H460): 95.7%
growth at 10 µM (NCI-H522 [2]): 90.6%
growth at 10 µM (HCC 2998): 101%
growth at 10 µM (SF-539): 89.7%
growth at 10 µM (SNB-19): 101%
growth at 10 µM (SNB-75): 85.3%
growth at 10 µM (Malme-3M [3]): 107%
growth at 10 µM (MDA-MB-435): 95.4%
growth at 10 µM (SK-MEL-5): 89.8%
growth at 10 µM (NCI/ADR-RES): 85%
growth at 10 µM (786-0): 93.2%
growth at 10 µM (A498): 96.1%
growth at 10 µM (CAKI-1): 88.8%
growth at 10 µM (RXF 393): 90.7%
growth at 10 µM (SN12C): 91.2%
growth at 10 µM (TK-10): 118%
growth at 10 µM (MCF7): 90%
growth at 10 µM [4]: 95.9%
growth at 10 µM (BT-549): 95.9%

CC(=O)c1ccccc1-c1ccc(-c2ccnc(NC(=O)Nc3cc(N4CCOCC4)cc(C(F)(F)F)c3)n2)cn1
growth at 10 µM (CCRF-CEM): 80.7%
growth at 10 µM (MOLT-4): 87.1%
growth at 10 µM [1]: 79.7%
growth at 10 µM (SR): 86.2%
growth at 10 µM (A549): 68%
growth at 10 µM (NCI-H460): 87.4%
growth at 10 µM (NCI-H522 [2]): 60.2%
growth at 10 µM (HCC 2998): 106%
growth at 10 µM (SF-539): 44.3%
growth at 10 µM (SNB-19): 71.7%
growth at 10 µM (SNB-75): 8.55%
growth at 10 µM (Malme-3M [3]): 24.8%
growth at 10 µM (MDA-MB-435): 82.8%
growth at 10 µM (SK-MEL-5): 43.2%
growth at 10 µM (NCI/ADR-RES): 58.1%
growth at 10 µM (786-0): 47.3%
growth at 10 µM (A498): 107%
growth at 10 µM (CAKI-1): 83.5%
growth at 10 µM (RXF 393): -19.6%
growth at 10 µM (SN12C): 52.3%
growth at 10 µM (TK-10): 47.8%
growth at 10 µM (MCF7): 75%
growth at 10 µM [4]: 60.8%
growth at 10 µM (BT-549): 51.7%
growth at 0.001 µM (LOX IMVI): 104%
growth at 0.001 µM (UACC-62): 94%
growth at 0.1 µM (NCI-H522 [5]): 101%
growth at 0.01 µM (EKVX): 94%
growth at 10 µM (ACHN): 15%
growth at 0.01 µM (OVCAR-5): 100%
growth at 0.01 µM (SK-OV-3): 113%
GI50 (NCI-H522 [6]): > 100 µM
IC50 (NCI-H522 [6]): 63.2 µM
TGI (NCI-H522 [6]): > 100 µM
CC50 (NCI-H522 [6]): > 100 µM
TGI (Malme-3M [7]; Homo sapiens, Malme-3M, 48 h): > 100 µM
CC50 (Malme-3M [7]; Homo sapiens, Malme-3M, 48 h, read-out: LC50 (the source's name)): > 100 µM
IC50 (Malme-3M [7]; malme-3m): Not Active

From ChEMBL document CHEMBL1165943, “Design and synthesis of new anticancer pyrimidines with multiple-kinase inhibitory effect” (Bioorg Med Chem, 2010)
